In data set [1] the target is T1, Peroxisome proliferator-activated receptor gamma (Homo sapiens) (UniProt P37231).
T1 sequence (whole entry): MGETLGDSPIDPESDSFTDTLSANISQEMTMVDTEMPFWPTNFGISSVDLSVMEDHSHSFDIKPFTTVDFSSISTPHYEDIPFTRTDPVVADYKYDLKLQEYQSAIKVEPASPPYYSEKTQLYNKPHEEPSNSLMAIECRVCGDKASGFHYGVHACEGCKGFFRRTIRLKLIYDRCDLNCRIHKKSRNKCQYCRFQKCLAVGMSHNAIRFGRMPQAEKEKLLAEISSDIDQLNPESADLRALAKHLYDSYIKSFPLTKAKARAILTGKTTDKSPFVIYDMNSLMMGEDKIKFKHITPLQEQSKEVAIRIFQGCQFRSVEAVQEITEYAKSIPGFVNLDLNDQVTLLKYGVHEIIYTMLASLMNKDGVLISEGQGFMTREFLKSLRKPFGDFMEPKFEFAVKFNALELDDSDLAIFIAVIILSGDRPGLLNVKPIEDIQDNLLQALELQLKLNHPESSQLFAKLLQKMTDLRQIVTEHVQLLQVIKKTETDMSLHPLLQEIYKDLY
Description: Agonist activity at PPARgamma in human MKN45 cells assessed as induction of cell aggregation incubated for 5 days by Hoechst 33342 staining based IN cell analyzer method relative to (E)-3-(1-(8-((4-methyl-2-propyl-1H-benzo[d]imidazol-1-yl)methyl)dibenzo[b,e]oxepin-11(6H)-ylidene)ethyl)-1,2,4-oxadiazol-5(4H)-one. Put shortly: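 MKN45 cells in RPMI1640 with 10% FBS at 37 °C, 5% CO2, seeded 2500 cells/well and exposed to compound 1-1000 nM (n = 3 per concentration) for 5 days. Nuclei stained with Hoechst 33342, imaged on IN Cell Analyzer, nuclear area computed. Maximum activity expressed as % of reference compound maximum; EC50 = concentration giving 50% of own maximum.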

The target in data set [2] is T2, Peroxisome proliferator-activated receptor gamma (Homo sapiens, UniProt P37231).
T2 sequence (P37231 whole entry): T1 sequence (whole entry)
Put plainly: Transactivation of chimeric GAL4-fused human PPARgamma transfected in HEK293EBNA cells measured at 24 hrs after drug treatment by steady-Glo luciferase assay reagent based luminescence assay. The class given is cell-based. The gist of the method:
(§1)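 HEK293EBNA cells in DMEM with 10% FBS, 37 °C, 5% CO2, transiently co-transfected with pM-human PPARγ/GAL4 expression vector and pZAC19-Luc reporter; 24 h later plated and treated with compound 1-3000 nM (n = 3 per concentration), diluted from DMSO in unsupplemented DMEM, for 24 h. Steady-Glo luciferase readout, normalized to pioglitazone 1000 nM (100%); EC50 at 50% of own maximum.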

The nature of data set [3]: Intrinsic clearance in human liver microsomes incubated for 30 mins in presence of NADPH by LC-MS/MS analysis. In general terms: Microsomes from liver hold many membrane-bound enzymes, among them those of drug oxidation.
The target in data set [4] is T1, Peroxisome proliferator-activated receptor gamma (Homo sapiens). Description: Transactivation of chimeric GAL4-fused human PPARgamma transfected in HEK293EBNA cells measured at 24 hrs after drug treatment by steady-Glo luciferase assay reagent based luminescence assay relative to pioglitazone. The data set is classed as cell-based. Put shortly:
as §1

Data set [5] is described as follows: AUC in BALB/c mouse at 10 mg/kg, po by LC-MS/MS analysis. Particulars: in vivo. The data set is classed as ADME, organism-based. Put shortly:
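Male BALB/c mice, single oral dose 10 mg/kg (n = 2). Tail-vein blood at set times, plasma protein-precipitated with acetonitrile plus internal standard, LC-MS/MS (APCI, positive ion), quantified against standard curve in control plasma; AUC by noncompartmental analysis of concentration-time profile.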

The nature of data set [6]: Toxicity in C57BL/6 mouse assessed as hematocrit level at 40 mg/kg (reference value: 45%). The class given is organism-based. The conditions noted are these: in vivo.
Data set [7] in a line: Antitumour activity against human AsPC1/AG1 cells xenografted in SCID mouse assessed as minimal dose required for reduction in tumor volume administered orally bid for 14 days starting from 7th day post tumor inoculation. The conditions noted are these: ASPC1, po, 336 h, read-out: MED. The class given is functional. The gist of the method:
(§2)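 Male SCID mice (8 weeks) inoculated s.c. with 3×10^7 AsPC-1/AG1 cells; from day 7, randomized by tumour volume into groups of 5 given 12.5, 25, 50 or 100 mg/kg or 0.5% MC400 vehicle orally twice daily for 14 days. Volume = 0.5 × major × minor² measured twice weekly; relative volume V/V0 versus day 0; Steel test, P < 0.05.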
(A xenograft is tissue or cells of one species grown in another, often human tumour cells in immunodeficient mice.)

Data set [8] in a line: Toxicity in Crlj:CD1(ICR) mouse assessed as serum hematocrit value at 200 mg/kg, po bid for 4 days by micro-hematocrit method (reference value: 44.1%). The class given is organism-based. The conditions noted are these: in vivo, 96 h.
Data set [9] concerns Homo sapiens. Put plainly: Antitumour activity against human AsPC1/AG1 cells xenografted in SCID mouse assessed as saturated level of reduction in tumor volume at >25 mg/kg, po bid for 14 days starting from 7th day post tumor inoculation and measured after 10 days. The class given is functional, organism-based. Put shortly: as §2
For data set [10], the system named is Homo sapiens. Put plainly: Antitumour activity against human AsPC1/AG1 cells xenografted in SCID mouse assessed as increase in cell differentiation marker krt20 mRNA expression level at 100 mg/kg, po bid for 14 days starting from 7th day post tumor inoculation and measured at 4 hrs post last dose by qRT-PCR analysis. The data set is classed as functional, organism-based. Put shortly: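 Male SCID mice bearing s.c. AsPC-1/AG1 tumours (3×10^7 cells in PBS), dosed orally twice daily for 14 days from day 7 after inoculation; vehicle 0.5% MC400. Tumours collected 4 h after last dose; angptl4 and krt20 mRNA measured by qPCR, fold induction relative to baseline.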

A short description of data set [11]: Toxicity in Crlj:CD1(ICR) mouse assessed as serum hematocrit value at 50 mg/kg, po bid for 4 days by micro-hematocrit method (reference value: 44.1%). Particulars: in vivo, 96 h. The data set is classed as organism-based.
Data set [12] has as its system Homo sapiens. Put plainly: Antitumour activity against human AsPC1/AG1 cells xenografted in SCID mouse assessed as increase in angptl4 mRNA expression at 100 mg/kg, po bid for 14 days starting from 7th day post tumor inoculation and measured at 4 hrs post last dose by qRT-PCR analysis.
For data set [13], the system named is Homo sapiens. Put plainly: Antitumour activity against human AsPC1/AG1 cells xenografted in SCID mouse assessed as reduction in tumor volume at 12.5 to 100 mg/kg, po bid for 14 days starting from 7th day post tumor inoculation. The class given is functional, organism-based. Put shortly: as §2

The source made the active and inactive calls. No cut-off for these calls is given here.

Data on 18 molecules can be found in ChEMBL document CHEMBL4304839, “Development of a novel class of peroxisome proliferator-activated receptor (PPAR) gamma ligands as an anticancer agent with a unique binding mode based on a non-thiazolidinedione scaffold” (Bioorg Med Chem, 2019).

As usually defined, the EC50 is the concentration needed to bring the measured effect to its halfway point. The low end stands for an effect from little substance, the high end for a need for much substance. The term CLint scaled denotes the rate of metabolic loss divided by the concentration. As usually defined, the AUC is concentration integrated over time. High values mean high exposure, low ones low exposure.

As to `C/C(=C1/c2ccc(Cn3c(C4CC4)nc4c(Cl)ccnc43)cc2COc2cc(F)ccc21)c1noc(=O)[nH]1`, the results for the Emax in [1] and in [4] were 101% and 10.3%, respectively. The same molecule returned an EC50 in [2] of 0.032 to 0.038 µM. Besides, in [3], the CLint scaled at 0.5 h was 38.3 mL/min/kg.

For the molecule `CCCc1nc2ccccc2n1Cc1ccc2c(c1)COc1cc(F)ccc1/C2=C(\C)c1noc(=O)[nH]1`, the Emax in data set [1] came to 104%; in [4] it was 11.7%. This molecule also came in with an area under the curve (AUC) in data set [5] of 1480 ng·h/mL.

Regarding `COCc1nc2cc(Cl)ccn2c1Cc1ccc2c(c1)COc1cc(F)ccc1/C2=C(\C)c1noc(=O)[nH]1`, the Emax in data set [1] is 106%; in data set [4] it was 9%. Further, the AUC in data set [5] is 2450 ng·h/mL.

`C/C(=C1/c2ccc(Cn3c(C4CC4)nc4c(Cl)nccc43)cc2COc2cc(F)ccc21)c1noc(=O)[nH]1`: the Emax in data set [1] is 105%; in [4], 13.7%. Moreover, in data set [2], the EC50 lay in the range of 0.024 to 0.059 µM. In addition, the intrinsic clearance (CLint scaled) at 0.5 h in data set [3] is 167 mL/min/kg.

Turning to `C/C(=C1/c2ccc(Cn3c(C4CC4)nc4cscc43)cc2COc2cc(F)ccc21)c1noc(=O)[nH]1`, the figures for the Emax in [1] and in [4] were 105% and 13.7%, respectively. In [2], this molecule yielded a 50% effective concentration (EC50) of 0.021 µM. For the same molecule, the AUC in [5] worked out at 196 ng·h/mL. Besides, the CLint scaled at 0.5 h in [3] was 41.7 mL/min/kg.

On to `CCCc1nc2c(C)cccc2n1Cc1ccc2c(c1)COc1ccccc1/C2=C(\C)c1noc(=O)[nH]1`, for which, in [3], the CLint scaled at 0.5 h is greater than 415 mL/min/kg.

Consider `CCc1ccc(CCOc2ccc(CC3SC(=O)NC3=O)cc2)nc1` (centres undefined) [PIOGLITAZONE], for which, in data set [6], the Activity is on record as 41%.

In the case of `CCCc1nc2ccccc2n1Cc1ccc2c(c1)COc1c(F)cccc1/C2=C(\C)c1noc(=O)[nH]1`, the Emax in [1] was 101%; in data set [4] it was 8.7%. Moreover, the EC50 in data set [2] came to 0.0044 µM. In [3], the intrinsic metabolic clearance (CLint scaled) at 0.5 h was 377 mL/min/kg.

`C/C(=C1/c2ccc(Cc3c(C4CC4)nc4ccc(Cl)cn34)cc2COc2cc(F)ccc21)c1noc(=O)[nH]1`: the figures for the Emax in [1] and in [4] were 102% and 15.1%, respectively. In data set [2], a half-maximal effect (EC50) was put at 0.011 µM. This molecule displayed an exposure (AUC) in [5] of 1710 ng·h/mL. Besides, in data set [3], the intrinsic clearance (CLint scaled) at 0.5 h was 66.7 mL/min/kg.

Consider `C/C(=C1/c2ccc(Cc3c(C4CC4)nc4c5c(ccn34)OCC5)cc2COc2cc(F)ccc21)c1noc(=O)[nH]1`, for which the Emax in data set [1] was 110%; in [4], 9.7%. In addition, the concentration for a half-maximal effect (EC50) in data set [2] is 0.023 µM. In [5], this molecule yielded an exposure (AUC) of 8760 ng·h/mL. In data set [3], the intrinsic metabolic clearance (CLint scaled) at 0.5 h was 33.3 mL/min/kg.

On to `CCCc1nc2ccccc2n1Cc1ccc2c(c1)COc1ccc(F)cc1/C2=C(\C)c1noc(=O)[nH]1`, for which the values for the Emax in [1] and in data set [4] were 102% and 6.9%, respectively. Further, the intrinsic clearance (CLint scaled) at 0.5 h in data set [3] was greater than 415 mL/min/kg.

`C/C(=C1/c2ccc(Cc3c(C4CC4)nc4cc(F)ccn34)cc2COc2cc(F)ccc21)c1noc(=O)[nH]1`: the values for the Emax in data set [1] and in data set [4] were 112% and 13.5%, respectively. In data set [2], this molecule yielded a concentration for a half-maximal effect (EC50) of 0.013 µM. In [5], the AUC is 5510 ng·h/mL.

For `COCc1nc2c(Cl)cccn2c1Cc1ccc2c(c1)COc1cc(F)ccc1/C2=C(\C)c1noc(=O)[nH]1`, the Emax in [1] stood at 96%; in [4], 7.4%. The molecule further returned an EC50 in data set [2] of 0.0073 µM. The molecule further gave an exposure (AUC) in [5] of 1090 ng·h/mL. Moreover, the CLint scaled at 0.5 h in data set [3] is 21.7 mL/min/kg.

For the molecule `C/C(=C1/c2ccc(Cc3c(C4CC4)nc4c(Cl)cccn34)cc2COc2cc(F)ccc21)c1noc(=O)[nH]1`, in data set [7], the minimal effective dose fell in the range of 12.5 to 25 mg/kg. In addition, the Activity in [8] is given as 42%; in data set [11], 42.9%. The inhibition result with Homo sapiens [9] and in the data set on Homo sapiens [13] was “Active” each time. For the same molecule, the outcome in the data set with Homo sapiens [10] and with Homo sapiens [12] was Active. In addition, the figures for the Emax in [1] and in [4] were 103% and 10.6%, respectively. In addition, in data set [5], the area under the curve (AUC) amounted to 6890 ng·h/mL.

In data set [2], `CCCc1nc2c(C)cccc2n1Cc1ccc2c(n1)COc1ccccc1/C2=C(\C)c1noc(=O)[nH]1` came in with an EC50 of 0.086 µM. In addition, in data set [3], the CLint scaled at 0.5 h is greater than 415 mL/min/kg.

With `C/C(=C1/c2ccc(Cc3c(C4CC4)nc4cc(Cl)ccn34)cc2COc2cc(F)ccc21)c1noc(=O)[nH]1`, the Emax in [1] is 101%; in [4], 12.6%. For the same molecule, the concentration giving a half-maximal response (EC50) in [2] came to 0.0036 µM. In addition, the AUC in data set [5] was 10200 ng·h/mL.

Take `C/C(=C1/c2ccc(Cc3c(C4CC4)nc4ccccn34)cc2COc2cc(F)ccc21)c1noc(=O)[nH]1`: the Emax was 106% in [1] and 9.8% in data set [4]. In data set [2], this molecule displayed an EC50 of 0.019 µM. Also, the AUC in data set [5] was 3750 ng·h/mL.

Regarding `CCCc1nc2c(C)cccc2n1Cc1ccc2c(c1)OCc1ncccc1/C2=C(\C)c1noc(=O)[nH]1`, a half-maximal effect in data set [2] (EC50) was put at 2.19 µM. For the same molecule, the CLint scaled at 0.5 h in data set [3] was 34.3 mL/min/kg.
